Experimental data reported in ChEMBL document CHEMBL1140213, “Synthesis and structure-activity relationship studies of 2-(N-substituted)-aminobenzimidazoles as potent negative gating modulators ofsmall conductance Ca2+-activated K+ channels” (J Med Chem, 2008).
Activity calls are given as the source filed them. The calls are words filed in the database; no cut-off is given here.

What was measured:
[1] = target: Small conductance calcium-activated potassium channel protein 3 (Rattus norvegicus, UniProt P70605); assay: (§1) Inhibition of Wistar rat recombinant SK3 channel expressed in HEK293 cells by whole cell patch clamp technique; assay type: cell-based
Small conductance calcium-activated potassium channel protein 3 (Rattus norvegicus, UniProt P70605), sequence (P70605 whole entry): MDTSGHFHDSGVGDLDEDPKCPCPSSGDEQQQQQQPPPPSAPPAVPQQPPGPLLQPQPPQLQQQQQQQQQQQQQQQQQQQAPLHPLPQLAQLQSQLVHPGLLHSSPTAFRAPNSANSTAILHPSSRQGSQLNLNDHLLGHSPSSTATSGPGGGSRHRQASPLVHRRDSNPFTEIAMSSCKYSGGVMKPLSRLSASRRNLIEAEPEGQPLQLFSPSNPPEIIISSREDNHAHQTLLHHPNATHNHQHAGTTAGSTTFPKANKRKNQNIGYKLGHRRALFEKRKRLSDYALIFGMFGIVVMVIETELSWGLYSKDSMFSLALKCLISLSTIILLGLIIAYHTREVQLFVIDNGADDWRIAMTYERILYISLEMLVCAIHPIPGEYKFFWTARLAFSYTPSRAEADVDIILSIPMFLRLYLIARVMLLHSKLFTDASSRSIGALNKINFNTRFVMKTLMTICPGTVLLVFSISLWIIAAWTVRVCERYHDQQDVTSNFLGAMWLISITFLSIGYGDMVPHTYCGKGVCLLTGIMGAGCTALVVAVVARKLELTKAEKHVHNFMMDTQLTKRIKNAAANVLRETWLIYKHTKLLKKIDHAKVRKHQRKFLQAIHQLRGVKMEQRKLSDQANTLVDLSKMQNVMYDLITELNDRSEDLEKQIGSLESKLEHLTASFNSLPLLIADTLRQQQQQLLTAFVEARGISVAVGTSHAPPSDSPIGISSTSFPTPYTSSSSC
Procedure, shortened: (§2)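 Whole-cell patch clamp on HEK293 cells stably expressing rat SK3. Extracellular solution contains 4 mM K+. Pipette Ca2+ is buffered at 400 nM. Kd comes from single-concentration kinetics experiments (n = independent experiments), reported as mean ± SEM.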

[2] = target: Small conductance calcium-activated potassium channel protein 3 (Rattus norvegicus) (UniProt P70605); assay: as §1; assay type: cell-based; procedure, shortened: as §2
Small conductance calcium-activated potassium channel protein 3 (Rattus norvegicus), sequence (P70605 whole entry): as above

[3] = target: Small conductance calcium-activated potassium channel protein 2 (Homo sapiens, UniProt Q9H2S1); assay: Inhibition of human SK2 channel by inside-out patch clamp technique
Small conductance calcium-activated potassium channel protein 2, sequence (Q9H2S1 whole entry): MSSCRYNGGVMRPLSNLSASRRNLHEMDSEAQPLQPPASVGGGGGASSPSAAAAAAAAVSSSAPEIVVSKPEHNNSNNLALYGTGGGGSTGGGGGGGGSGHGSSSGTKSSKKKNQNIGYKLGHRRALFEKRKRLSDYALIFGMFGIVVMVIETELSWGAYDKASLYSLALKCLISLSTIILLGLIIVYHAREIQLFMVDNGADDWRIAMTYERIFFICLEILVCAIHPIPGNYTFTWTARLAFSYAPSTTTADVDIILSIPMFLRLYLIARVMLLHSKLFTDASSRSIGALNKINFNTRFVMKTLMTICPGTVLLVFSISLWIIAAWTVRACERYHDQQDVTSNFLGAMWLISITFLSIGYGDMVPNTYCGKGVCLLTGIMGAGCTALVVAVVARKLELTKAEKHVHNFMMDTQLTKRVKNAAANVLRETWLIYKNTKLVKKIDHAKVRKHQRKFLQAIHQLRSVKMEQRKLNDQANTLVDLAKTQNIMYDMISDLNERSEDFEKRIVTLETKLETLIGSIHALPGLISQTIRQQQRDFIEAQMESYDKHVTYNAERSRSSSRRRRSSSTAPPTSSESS

[4] = target: Small conductance calcium-activated potassium channel protein 1 (Homo sapiens, UniProt Q92952); assay: Inhibition of human SK1 channel by inside-out patch clamp technique
Small conductance calcium-activated potassium channel protein 1, sequence (Q92952 whole entry): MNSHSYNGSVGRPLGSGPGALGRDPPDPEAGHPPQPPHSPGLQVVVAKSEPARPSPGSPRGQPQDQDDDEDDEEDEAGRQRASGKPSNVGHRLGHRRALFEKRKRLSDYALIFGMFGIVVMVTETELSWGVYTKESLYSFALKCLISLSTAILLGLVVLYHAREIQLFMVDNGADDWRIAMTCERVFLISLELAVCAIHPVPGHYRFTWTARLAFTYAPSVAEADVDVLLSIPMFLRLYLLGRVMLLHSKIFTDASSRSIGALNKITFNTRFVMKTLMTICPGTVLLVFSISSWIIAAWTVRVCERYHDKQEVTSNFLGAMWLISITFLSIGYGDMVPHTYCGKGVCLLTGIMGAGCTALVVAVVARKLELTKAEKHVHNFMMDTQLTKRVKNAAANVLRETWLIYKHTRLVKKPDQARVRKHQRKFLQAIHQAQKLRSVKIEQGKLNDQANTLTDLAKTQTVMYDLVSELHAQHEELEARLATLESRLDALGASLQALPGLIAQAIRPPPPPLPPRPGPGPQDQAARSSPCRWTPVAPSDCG

[5] = target: T1, Small conductance calcium-activated potassium channel protein 3 (Homo sapiens, UniProt Q9UGI6); assay: Inhibition of human SK3 channel expressed in HEK293 cells assessed as Ca2+ induced current after drug wash out by whole cell patch clamp technique in presence of bicuculline methobromide; assay type: cell-based
T1 sequence (Q9UGI6 whole entry): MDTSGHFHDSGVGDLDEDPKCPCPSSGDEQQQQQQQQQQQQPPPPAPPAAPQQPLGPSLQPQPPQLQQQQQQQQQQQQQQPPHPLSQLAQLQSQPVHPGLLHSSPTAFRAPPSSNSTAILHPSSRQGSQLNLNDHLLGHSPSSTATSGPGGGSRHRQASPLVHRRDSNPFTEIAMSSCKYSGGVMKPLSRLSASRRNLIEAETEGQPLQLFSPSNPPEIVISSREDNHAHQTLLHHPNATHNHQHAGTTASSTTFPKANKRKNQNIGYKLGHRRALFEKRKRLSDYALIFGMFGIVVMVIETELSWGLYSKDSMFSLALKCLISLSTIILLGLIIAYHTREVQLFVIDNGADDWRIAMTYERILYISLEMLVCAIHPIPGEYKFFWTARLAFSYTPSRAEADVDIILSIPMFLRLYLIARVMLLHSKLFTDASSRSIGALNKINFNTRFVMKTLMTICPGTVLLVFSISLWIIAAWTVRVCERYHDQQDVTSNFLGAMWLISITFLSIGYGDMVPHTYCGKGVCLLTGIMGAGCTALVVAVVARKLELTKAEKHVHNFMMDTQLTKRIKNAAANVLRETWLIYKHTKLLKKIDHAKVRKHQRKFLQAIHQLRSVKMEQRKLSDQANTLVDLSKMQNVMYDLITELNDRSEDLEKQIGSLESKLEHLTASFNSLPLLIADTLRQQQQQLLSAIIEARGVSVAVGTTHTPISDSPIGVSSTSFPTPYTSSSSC
Procedure, shortened: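 Whole-cell SK3 current is measured every 5 s at 0 mV from voltage ramps (-120 to +30 mV). Pipette Ca2+ is buffered at 400 nM. Inhibition is followed to steady state (about 5 min) and then washed out. Bicuculline methobromide (100 µM) is applied for 20 s during the wash. Kd is fitted from the kinetics.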

[6] = target: T1, Small conductance calcium-activated potassium channel protein 3; assay: Inhibition of human SK3 channel by inside-out patch clamp technique
[7] = target: T1, Small conductance calcium-activated potassium channel protein 3; assay: Inhibition of wild type human SK3 channel expressed in HEK293 cells assessed as Ca2+ sensitivity by inside-out patch clamp technique; assay type: cell-based
Procedure, shortened: (§3)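 Inside-out patches from HEK293 cells transiently transfected (lipofectamine) with hSK3 or hSK3(Q493A;D495A), recorded 2-4 days after transfection. Patches are exposed to a series of Ca2+-buffered solutions. Currents are normalized to the current induced by 10 µM Ca2+, and Hill fits give EC50(Ca2+) and nH. Mean ± SEM.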

[8] = tested on: HEK293; assay: Inhibition of human SK3 channel Q493A;D495A mutant expressed in HEK293 cells at 300 nM by whole cell assay; assay type: cell-based
[9] = target: T1, Small conductance calcium-activated potassium channel protein 3; assay: Inhibition of wild type human SK3 channel expressed in HEK293 cells; assay type: cell-based
[10] = Inhibition of human SK3 channel Q493A;D495A mutant expressed in HEK293 cells assessed as Ca2+ sensitivity by inside-out patch clamp technique; assay type: cell-based; procedure, shortened: as §3
[11] = Inhibition of human SK3 channel Q493A;D495A mutant expressed in HEK293 cells; assay type: cell-based
[12] = target: T1, Small conductance calcium-activated potassium channel protein 3; assay: Inhibition of wild type human SK3 channel expressed in HEK293 cells at 300 nM by whole cell assay; assay type: cell-based

| Structure (SMILES) | Kd [1] [µM] | further results |
| --- | --- | --- |
| Clc1cccc2c1C(Nc1nc3ccccc3[nH]1)CCC2 (stereo not given) | 0.027 |  |
| Cc1cc(C)c2c(c1)C(Nc1nc3ccccc3[nH]1)CCC2 (stereo not given) | 0.033 |  |
| Brc1ccc2c(c1)C(Nc1nc3ccccc3[nH]1)CCC2 (stereo not given) | 0.011 |  |
| c1ccc2c(c1)CCC(Nc1nc3ccccc3[nH]1)C2 (stereo not given) | 2 |  |
| c1ccc2[nH]c(NC3CCCc4sccc43)nc2c1 (stereo not given) | 0.54 |  |
| CCn1c(=O)[nH]c2ccccc21 |  | Activity [2]: Active |
| c1ccc2c(c1)CCC2Nc1nc2ccccc2[nH]1 (stereo not given) | 0.79 |  |
| O=C1Nc2c(ccc(Cl)c2Cl)/C1=N\O |  | Activity [2]: Active |
| CC1CCC(Nc2nc3ccccc3[nH]2)c2ccccc21 (stereo not given) | 0.032 |  |
| COc1ccc(C[C@H]2c3cc(OC)c(OC)cc3CC[N+]2(C)C)cc1OC [LAUDANOSINE METHIODIDE] | 2.6 |  |
| COc1cc2c3cc1Oc1cc(ccc1O)C[C@@H]1c4c(cc(OC)c(O)c4Oc4ccc(cc4)C[C@@H]3N(C)CC2)CC[N+]1(C)C | 16 |  |
| c1ccc2c(c1)CC(Nc1nc3ccccc3[nH]1)C2 | 1.7 |  |
| Fc1ccc2c(c1)C(Nc1nc3ccccc3[nH]1)CCC2 (stereo not given) | 0.034 |  |
| c1ccc2c(c1)OCCC2Nc1nc2ccccc2[nH]1 (stereo not given) | > 10 |  |
| Clc1cc2c(cc1Cl)C(Nc1nc3ccccc3[nH]1)CCC2 (stereo not given) | 0.0091 | Kd [3]: 0.047 µM; Kd [4]: 0.054 µM; Kd [5]: 0.0078 µM; Kd [6]: 0.06 µM; EC50 [7]: 1.81 µM |
| c1ccc2c(c1)SCCC2Nc1nc2ccccc2[nH]1 (stereo not given) | 0.13 |  |
| c1ccc2c(c1)CCCC2Nc1nc2ccccc2[nH]1 (stereo not given) | 0.13 |  |
| Clc1ccc(CNc2nc3ccccc3[nH]2)cc1 | 0.64 |  |
| Clc1ccc(CNc2nc3ccccc3[nH]2)cc1Cl | 0.2 |  |
| Cc1cc(NC2CCCCC2)nc(-n2nc(C)cc2C)n1 |  | Activity [2]: Active |
| c1ccc(CNc2nc3ccccc3[nH]2)cc1 | 2.7 |  |
| c1ccc2c(c1)CCC[C@H]2Nc1nc2ccccc2[nH]1 | 0.077 | inhibition [8]: 45%; Kd [9]: 0.1 µM; EC50 [10]: 0.44 µM; Kd [11]: 0.43 µM; inhibition [12]: 75%; EC50 [7]: 0.4 µM |

| Structure (SMILES) | Kd [1] [µM] | further results |
| --- | --- | --- |
| c1ccc(C2CCCN2c2nc3ccccc3[nH]2)cc1 (stereo not given) | 1.6 |  |
| c1ccc2c3c(ccc2c1)CCCC3Nc1nc2ccccc2[nH]1 (stereo not given) | 0.031 |  |
| c1ccc2c(c1)c1cc[n+]2CCCCC[n+]2ccc(c3ccccc32)NCCCCCN1 | 0.00043 |  |
| c1ccc2c(c1)CCC[C@@H]2Nc1nc2ccccc2[nH]1 | 0.45 |  |
| c1cc2cc(c1)C[n+]1ccc(c3ccccc31)NCc1ccc(cc1)CNc1cc[n+](c3ccccc13)C2 | 0.0027 |  |
| Clc1ccc2c(c1)CCCC2Nc1nc2ccccc2[nH]1 (stereo not given) | 0.12 |  |
| COc1ccc(CC2c3cc(OC)c(OC)cc3CC[N+]2(C)CCC(=O)OCCCCCOC(=O)CC[N+]2(C)CCc3cc(OC)c(OC)cc3C2Cc2ccc(OC)c(OC)c2)cc1OC (stereo not given) [ATRACURIUM] | 6.4 |  |
| Cc1ccc2c(c1)C(Nc1nc3ccccc3[nH]1)CCC2 (stereo not given) | 0.02 |  |
| c1ccc2c(c1)CCN(c1nc3ccccc3[nH]1)C2 | 14 |  |
| CC1CCc2ccccc2C1Nc1nc2ccccc2[nH]1 (stereo not given) | 0.17 |  |
| Clc1cccc2c1CCCC2Nc1nc2ccccc2[nH]1 (stereo not given) | 0.044 |  |
| O=C(Nc1nc2ccccc2[nH]1)c1ccc(Cl)cc1 | > 10 |  |
| c1ccc(C2CCCCN2c2nc3ccccc3[nH]2)cc1 (stereo not given) | 0.75 |  |
| CC(=O)O[C@H]1C[C@@H]2CC[C@@H]3[C@H](CC[C@@]4(C)[C@H]3CC[C@H]([N+]3(C)CCCCC3)[C@@H]4OC(C)=O)[C@@]2(C)C[C@@H]1[N+]1(C)CCCCC1 [PENUCURONIUM] | 21 |  |
| COc1ccc2c(c1)C(Nc1nc3ccccc3[nH]1)CCC2 (stereo not given) | 0.061 |  |
| Clc1ccc2c(c1)C(Nc1nc3ccccc3[nH]1)CCC2 (stereo not given) | 0.017 |  |
| c1ccc(CCc2nc3ccccc3[nH]2)cc1 | > 10 |  |
| c1ccc(-c2ccc3c(c2)C(Nc2nc4ccccc4[nH]2)CCC3)cc1 (stereo not given) | 0.6 |  |
| C[N+]1(C)CCc2cc3c(cc2[C@H]1[C@@H]1OC(=O)c2c1ccc1c2OCO1)OCO3 |  | IC50 [1]: 7 µM |
| Cc1cc(N)c2ccccc2[n+]1CCCCCCCCCC[n+]1c(C)cc(N)c2ccccc21 [DEQUALINIUM CHLORIDE] | 0.18 |  |
| c1ccc2[nH]c(NC3CCCc4ccncc43)nc2c1 (stereo not given) | 6.5 |  |
| c1ccc2c(c1)CCCCC2Nc1nc2ccccc2[nH]1 (stereo not given) | 0.59 |  |
